For 38 compounds, IC50, Efficacy and EC50 results are on record in ChEMBL document CHEMBL3769358, “Arylboronic acids as dual-action FAAH and TRPV1 ligands” (Bioorg Med Chem Lett, 2016).

The target in assay [1] is T1, Transient receptor potential cation channel subfamily V member 1 (Homo sapiens, UniProt Q8NER1). In words: Antagonist activity at recombinant human TRPV1 channel expressed in HEK293 cells assessed as inhibition of capsiacin-induced Ca2+ flux preincubated for 5 mins followed by capsiacin challenge by Fluo-4-AM dye based spectrofluorimetry. It is filed as cell-based. The method in brief:
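Fluo-4-loaded HEK293 cells stably expressing human TRPV1, in Tyrode's buffer pH 7.4, read at 25 °C (ex 488/em 516 nm). Test compound added to the cuvette 5 min before 0.1 µM capsaicin. IC50 taken as half-maximal inhibition of capsaicin-induced [Ca2+]i rise, calculated in GraphPad; mean of n = 4.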

For assay [2], the target named is T2, Fatty-acid amide hydrolase 1 (Rattus norvegicus, UniProt P97612).
T2 sequence (P97612 whole entry): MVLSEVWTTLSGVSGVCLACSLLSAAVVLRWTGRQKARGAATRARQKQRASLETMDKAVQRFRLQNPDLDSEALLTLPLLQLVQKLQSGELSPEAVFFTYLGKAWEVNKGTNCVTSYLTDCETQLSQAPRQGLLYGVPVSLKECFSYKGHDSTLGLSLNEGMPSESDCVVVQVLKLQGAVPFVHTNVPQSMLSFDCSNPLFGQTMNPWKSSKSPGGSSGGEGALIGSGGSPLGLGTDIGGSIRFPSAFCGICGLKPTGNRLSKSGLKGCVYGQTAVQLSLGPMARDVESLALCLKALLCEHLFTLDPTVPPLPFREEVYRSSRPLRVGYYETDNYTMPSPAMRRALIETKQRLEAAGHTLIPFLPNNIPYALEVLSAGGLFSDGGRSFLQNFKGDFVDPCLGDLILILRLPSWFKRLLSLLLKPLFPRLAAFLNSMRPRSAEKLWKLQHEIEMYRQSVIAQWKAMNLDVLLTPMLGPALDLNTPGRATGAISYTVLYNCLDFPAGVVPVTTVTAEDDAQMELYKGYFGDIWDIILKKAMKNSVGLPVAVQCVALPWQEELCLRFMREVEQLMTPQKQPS
Briefly: Inhibition of rat brain FAAH assessed as hydrolysis of [14C]AEA to [14C]Ethanolamine incubated for 30 mins by scintillation counting method.

Assay [3] deals with T1, Transient receptor potential cation channel subfamily V member 1. Briefly: Agonist activity at recombinant human TRPV1 channel expressed in HEK293 cells assessed as increase in intracellular Ca2+ concentration by Fluo-4-AM dye based spectrofluorimetry relative to ionomycin. It counts as cell-based. The procedure, abridged:
(§1)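 HEK293 cells stably expressing human TRPV1, grown in MEM with non-essential amino acids, 10% FBS and 2 mM glutamine at 37 °C, 5% CO2. Cells loaded 1 h at room temperature with Fluo-4-AM (4 µM), washed into Tyrode's buffer pH 7.4, about 100,000 cells per stirred cuvette. Fluorescence (ex 488/em 516 nm) read at 25 °C. Efficacy normalised to 4 µM ionomycin, with wild-type HEK293 response subtracted when significant. EC50 from GraphPad; n = 4.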

For assay [4] the target is unchanged. In words: Agonist activity at recombinant human TRPV1 channel expressed in HEK293 cells assessed as increase in intracellular Ca2+ concentration by Fluo-4-AM dye based spectrofluorimetry. It counts as cell-based. The method in brief:
as §1

The target is the same in assay [5]. Briefly: Antagonist activity at recombinant human TRPV1 channel expressed in HEK293 cells assessed as inhibition of capsiacin-induced Ca2+ flux by Fluo-4 dye based spectrofluorimetry assay.

T1 sequence (Q8NER1 whole entry): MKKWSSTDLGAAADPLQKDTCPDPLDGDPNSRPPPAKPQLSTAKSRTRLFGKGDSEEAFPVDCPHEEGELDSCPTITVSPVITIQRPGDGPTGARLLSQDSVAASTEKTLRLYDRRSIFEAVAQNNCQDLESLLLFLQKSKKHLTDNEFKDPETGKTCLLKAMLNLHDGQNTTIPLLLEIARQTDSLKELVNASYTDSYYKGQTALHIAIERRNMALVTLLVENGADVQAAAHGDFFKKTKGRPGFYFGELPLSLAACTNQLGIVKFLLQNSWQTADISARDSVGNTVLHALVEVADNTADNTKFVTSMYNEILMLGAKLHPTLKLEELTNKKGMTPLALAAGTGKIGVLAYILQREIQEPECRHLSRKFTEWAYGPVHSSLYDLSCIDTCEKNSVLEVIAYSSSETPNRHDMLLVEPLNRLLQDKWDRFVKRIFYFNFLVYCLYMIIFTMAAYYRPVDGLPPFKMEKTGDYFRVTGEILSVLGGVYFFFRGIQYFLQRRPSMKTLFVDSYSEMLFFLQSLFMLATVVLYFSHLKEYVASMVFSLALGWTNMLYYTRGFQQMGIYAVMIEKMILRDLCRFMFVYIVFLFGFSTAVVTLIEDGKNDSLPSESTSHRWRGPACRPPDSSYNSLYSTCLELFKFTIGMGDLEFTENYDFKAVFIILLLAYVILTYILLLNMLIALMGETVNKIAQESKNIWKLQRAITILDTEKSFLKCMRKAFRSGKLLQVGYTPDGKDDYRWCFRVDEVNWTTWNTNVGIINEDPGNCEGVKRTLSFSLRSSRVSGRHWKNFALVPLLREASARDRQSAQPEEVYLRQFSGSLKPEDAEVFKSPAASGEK

As for `O=C(CCCCCCCc1ccccc1)Nc1ccc(B(O)O)cc1`, the results for the IC50 in assay [1] and in assay [2] were above 10000 nM and 390 nM, respectively. For the same compound, the Efficacy in assay [3] was below 10%.

As for `O=C(/C=C/c1ccc(Cl)cc1)Nc1ccc(B(O)O)cc1`, the values for the IC50 in assay [1] and in assay [2] were 1390 nM and 560 nM, respectively. Further, the Efficacy in assay [3] is below 10%.

On to `O=C(Cc1ccccc1)NCCCCCCCc1ccccc1`, for which the IC50 in assay [1] is 1210 nM; in assay [2], above 10000 nM. Besides, the EC50 in assay [4] stood at 660 nM. Further, the Efficacy in assay [3] amounted to 54.6%.

For the compound `CCCCCCCC/C=C\CCCCCCCC(=O)NCc1ccc(B(O)O)c(OC)c1`, the 50% inhibitory concentration (IC50) is 32 nM in assay [1] and above 10000 nM in assay [2]. Further, in assay [4], the EC50 was 20 nM. For the same compound, the Efficacy in assay [3] amounted to 49.2%.

In the case of `O=C(Cc1ccc(B(O)O)cc1)NCc1ccccc1`, the IC50 in assay [1] and in assay [2] was above 10000 nM each time. Besides, the Efficacy in assay [3] was below 10%.

Turning to `OB(O)c1ccc(-c2ccccc2)cc1` [BIPHENYLBORONIC ACID], the values for the IC50 in assay [1] and in assay [2] were above 10000 nM and 790 nM, respectively. In addition, in assay [3], the Efficacy is below 10%.

As for `O=C(CCCCCc1ccccc1)Nc1ccc(B(O)O)cc1`, the IC50 in assay [1] is above 10000 nM; in assay [2] it was 570 nM. In addition, the Efficacy in assay [3] is below 10%.

For `CCCCC/C=C\C/C=C\C/C=C\C/C=C\CCCC(=O)NCCc1c[nH]c2ccc(O)cc12`, the Efficacy in assay [3] is below 10%.

In the case of `O=C(CCCCCc1ccccc1)NCc1ccc(B(O)O)cc1`, the figures for the IC50 in assay [1] and in assay [2] were 2890 nM and 1080 nM, respectively. For the same compound, in assay [4], the EC50 was found to be 1530 nM. In assay [3], the Efficacy amounted to 41.1%.

For the compound `O=C(Nc1ccc(-c2ccccc2)cc1)c1ccc(B(O)O)cc1`, the IC50 in assay [1] is above 10000 nM; in assay [2] it was 150 nM. Also, in assay [4], the EC50 was 3970 nM. The Efficacy in assay [3] was 12.5%.

Consider `CCCCCCCC/C=C\CCCCCCCC(=O)NCc1ccc(B(O)O)cc1`, for which the IC50 in assay [1] is 47 nM; in assay [2] it was above 10000 nM. For the same compound, the concentration giving a half-maximal response (EC50) in assay [4] came out at 22 nM. The Efficacy in assay [3] was 42.2%.

On to `O=C(NCc1ccc(-c2ccccc2)cc1)c1ccc(B(O)O)cc1`, for which the IC50 in assay [1] was above 10000 nM; in assay [2], 1860 nM. For the same compound, the Efficacy in assay [3] is below 10%.

On to `O=C(NCCCCCc1ccccc1)c1ccc(B(O)O)cc1`, for which the results for the IC50 in assay [1] and in assay [2] were above 10000 nM and 180 nM, respectively. In addition, the Efficacy in assay [3] was below 10%.

In the case of `O=C(CCc1ccccc1)NCc1ccc(B(O)O)cc1`, the values for the IC50 in assay [1] and in assay [2] were 230 nM and above 10000 nM, respectively. Besides, the EC50 in assay [4] amounted to 320 nM. Besides, in assay [3], the Efficacy was 60.2%.

As for `O=C(/C=C/c1ccc(Cl)cc1)NCc1ccc(B(O)O)cc1`, the figures for the IC50 in assay [1] and in assay [2] were above 10000 nM and 1510 nM, respectively. The Efficacy in assay [3] was below 10%.

For `O=C(NCc1ccccc1)c1ccc(B(O)O)cc1`, the values for the IC50 in assay [1] and in assay [2] were above 10000 nM and 2870 nM, respectively. Further, in assay [3], the Efficacy is below 10%.

Regarding `CC(C)(C)c1ccc(NC(=O)c2ccc(B(O)O)cc2)cc1`, the IC50 in assay [1] came to 750 nM; in assay [2] it was 5500 nM. For the same compound, the Efficacy in assay [3] is below 10%.

With `O=C(Cc1ccc(B(O)O)cc1)NCCCCCc1ccccc1`, the IC50 is 2530 nM in assay [1] and 630 nM in assay [2]. In addition, the EC50 in assay [4] amounted to 2250 nM. Besides, in assay [3], the Efficacy was 62.8%.

On to `O=C(CCCCCCCc1ccccc1)NCc1ccc(B(O)O)cc1`, for which the figures for the IC50 in assay [1] and in assay [2] were 500 nM and 470 nM, respectively. In assay [4], the EC50 amounted to 1000 nM. The Efficacy in assay [3] worked out at 54.7%.

As to `O=C(Oc1ccc(C(F)(F)F)cc1)N1CCN(c2ncccc2C(F)(F)F)CC1`, the Efficacy in assay [3] was below 10%.

`O=C(Cc1ccc(B(O)O)cc1)NCc1ccc(-c2ccccc2)cc1`: the IC50 stood at 5530 nM in assay [1] and 280 nM in assay [2]. In addition, in assay [4], the EC50 turned out to be 310 nM. In assay [3], the Efficacy is 27.4%.

For the compound `COc1cccc(NC(=O)/C=C/c2ccc(Cl)cc2)c1`, the IC50 in assay [1] is 190 nM; in assay [5], 270 nM; in assay [2] it was above 10000 nM. The Efficacy in assay [3] was below 10%.

With `CCCCCCCCCc1ccc(B(O)O)cc1`, the IC50 in assay [1] was above 10000 nM; in assay [2], 2920 nM. Moreover, the Efficacy in assay [3] is below 10%.

On to `CC(C)(C)c1ccc(NC(=O)Nc2ccc(B(O)O)cc2)cc1`, for which the values for the IC50 in assay [1] and in assay [2] were 1950 nM and above 10000 nM, respectively. Besides, in assay [3], the Efficacy was below 10%.

As for `CC(C)(C)c1ccc(C(=O)Nc2ccc(B(O)O)cc2)cc1`, the IC50 in assay [1] was 780 nM; in assay [2], above 10000 nM. Further, the EC50 in assay [4] stood at 520 nM. In assay [3], the Efficacy was 39.3%.

With `O=C(NCCCCc1ccccc1)c1ccc(B(O)O)cc1`, the IC50 is above 10000 nM in assay [1] and 580 nM in assay [2]. Moreover, the Efficacy in assay [3] is below 10%.

Consider `CC(C)(C)c1ccc(NC(=O)Cc2ccc(B(O)O)cc2)cc1`, for which the IC50 in assay [1] and in assay [2] was above 10000 nM each time. Further, the Efficacy in assay [3] is below 10%.

For `O=C(NCCc1ccc(O)cc1)c1ccc(B(O)O)cc1`, the IC50 in assay [1] and in assay [2] was above 10000 nM in each case. In addition, the Efficacy in assay [3] is below 10%.

With `COc1cc(CNC(=O)CCCCCCCc2ccccc2)ccc1B(O)O`, the results for the IC50 in assay [1] and in assay [2] were 34 nM and 1770 nM, respectively. Besides, the EC50 in assay [4] came out at 51 nM. Further, the Efficacy in assay [3] was 62.5%.

Regarding `COc1cc(CNC(=O)Nc2ccc(C(C)(C)C)cc2)ccc1B(O)O`, the IC50 in assay [1] stood at 8110 nM; in assay [2], 4280 nM. For the same compound, the Efficacy in assay [3] was below 10%.

Consider `CC(C)(C)c1ccc(NC(=O)NCc2ccc(B(O)O)cc2)cc1`, for which the half-inhibitory concentration (IC50) in assay [1] was found to be 4130 nM; in assay [2], 1990 nM. Moreover, the Efficacy in assay [3] is below 10%.

For the compound `COc1cc(CNC(=O)CCCCCc2ccccc2)ccc1B(O)O`, the IC50 in assay [1] came out at 1530 nM; in assay [2], 1320 nM. Further, in assay [4], the EC50 is 1460 nM. Besides, the Efficacy in assay [3] is 59.3%.

Regarding `O=C(/C=C/c1ccc(Cl)cc1)Nc1cccc(B(O)O)c1`, the values for the IC50 in assay [1] and in assay [2] were 41 nM and above 10000 nM, respectively. Further, the Efficacy in assay [3] was below 10%.

With `O=C(NCc1ccc(B(O)O)cc1)c1ccc(-c2ccccc2)cc1`, the IC50 in assay [1] came to 7110 nM; in assay [2], 330 nM. In addition, the EC50 in assay [4] was 4230 nM. The Efficacy in assay [3] is 22%.

`O=C(Cc1ccc(B(O)O)cc1)NCCCCc1ccccc1`: the IC50 is 2190 nM in assay [1] and 1170 nM in assay [2]. In addition, the EC50 in assay [4] turned out to be 1990 nM. In addition, the Efficacy in assay [3] was 44.9%.

Take `O=C(Cc1ccc(-c2ccccc2)cc1)Nc1ccc(B(O)O)cc1`: the IC50 in assay [1] and in assay [2] was above 10000 nM each time. Also, the Efficacy in assay [3] was below 10%.

Regarding `O=C(Cc1ccc(B(O)O)cc1)NCCCCCCCc1ccccc1`, the IC50 in assay [1] was determined as 370 nM; in assay [2], 250 nM. Moreover, the EC50 in assay [4] stood at 370 nM. Moreover, the Efficacy in assay [3] was 52.5%.

For `O=C(Cc1ccc(O)cc1)NCCCCCCCc1ccccc1`, the IC50 in assay [1] was 260 nM. Also, the EC50 in assay [4] came out at 170 nM. Besides, in assay [3], the Efficacy was 64.7%.
